# Assay results as given in PMC7416514 (Clinical & experimental metastasis, 2011).
# Values joined by “and” are separate entries in the source; they are usually repeats but may differ in a detail not shown here. Identical values can stand only once.
# Columns and labels:
# [1] = phase I study in 40 patients ref 6; cited from earlier work
# [2] = system: TP53 mutant cells; settings: cited from earlier work
# [3] = system: 231-BR cells; experiment: Survival study in 231-BR brain metastasis model; format: in vivo, nu/nu NRC mice; settings: 50 mg/kg
# [4] = system: 231-BR cells; experiment: 231-BR experimental brain metastasis prevention model; format: in vivo, nu/nu NRC mice; settings: for Micrometastases Mean: vehicle 239
# Method in brief: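 Female nu/nu NRC mice, 5–7 weeks old, received 175,000 231-BR cells into the left cardiac ventricle. On day 3 they were randomised to test compound or vehicle (2% Cremophor EL, 2% N,N-dimethylacetamide in acidified pH 5 water). Brains were bisected sagittally; ten serial 10-micron sections every 300 microns through the right hemisphere were scored at 50×. Micro and large (>300 micron) lesions are given as mean per section, from two experiments combined, by mixed-model ANOVA with Dunnett adjustment.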
# [5] = Preliminary dose finding experiments; format: in vivo; settings: 75 mg/kg, intraperitoneally every other day, mice
# [6] = system: 231-BR cells; experiment: MTT-based viability assay; format: cell-based; settings: Homo sapiens, 48 h, read-out: IC50 viability of 231-BR cells
# Method in brief: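 231-BR cells in 10% FBS had continuous exposure to test compound over 1–100 nM for 48 h, then an MTT viability read-out. Viability is expressed as percent of vehicle control. There were three separate experiments with n = 4 per point; log10-transformed data went to mixed-model ANOVA with Dunnett post-hoc comparison.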
# [7] = system: 231-BR cells; experiment: Clonogenic survival assay with irradiation; format: cell-based, human; settings: 40 nM, 2 h prior to irradiation, surviving fraction of 0.1
# [8] = system: 231-BR cells; experiment: Western blot of apoptotic markers and phosphorylated Histone H3; format: cell-based, human
# Method in brief: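 231-BR cells were treated with test compound at 5 or 10 nM for the indicated times, then lysed and run on SDS-PAGE with immunoblotting. Antibodies: PLK-1, phospho-histone H3, cleaved and total caspase 9, 8 and 3. Tubulin served as the loading control.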
# [9] = Whole body autoradiography tissue uptake; format: in vivo, rats; settings: rat, single 12.5 mg/kg dose
# Method in brief: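 Rats received a single dose of [14C]-labelled test compound and were sacrificed at timed points up to 24 h. Radioactivity in whole-body sections (brain, striatum, blood) was quantified by phosphoimager against 14C autoradiography standards. Results are μg equivalents/g tissue; limit of quantitation 0.051 μg equivalents/g.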
compound,measurement,setting,value
C[C@@H](Oc1cc(-n2cnc3ccc(CN4CCN(C)CC4)cc32)sc1C(N)=O)c1ccccc1C(F)(F)F [GSK461364A],limiting toxicities,[1],"neutropenia, thrombocytopenia and bone marrow suppression"
same,phospho-Histone H3 (pHH3) in circulating tumor cells,[1],Increased
same,sensitivity in TP53 mutant cells,[2],increased sensitivity
same,prolonged survival,[3]; treatment started 3 days post-injection,17%
same,survival compared to the vehicle control group,"[3]; treatment started day 3, 7 or 14 post-injection",extended survival to the same extent
same,Micrometastases Mean,[4]; 25 mg/kg IP every other day for 27 days from day 3,177 lesions/ section
same,reduction in micrometastases vs vehicle,"[4]; 25 mg/kg, statistically insignificant",26%
same,Micrometastases Mean,[4]; 50 mg/kg IP every other day for 27 days from day 3,159 lesions/ section
same,decline in large brain metastases vs vehicle,"[4]; 50 mg/kg, treatment started 3 days post-injection",62%
same,toxicity in dose finding,[5],toxic causing acute weight loss
same,IC50,[6],~5 nM
same,dose enhancement factor,[7],1.5
same,pHH3 levels (Western blot),[8]; 231-BR cells treated with 5 and 10 nM,increase in pHH3 levels
same,cleaved caspase 9 and cleaved caspase 3 (Western blot),[8]; 231-BR cells treated with 5 or 10 nM,Cleaved caspase 9 and cleaved caspase 3 were observed
same,"Tissue uptake, Brain",[9]; 0.5 h,3.192 μg equivalents/g tissue
same,"Tissue uptake, Brain (striatum)",[9]; 0.5 h,4.283 μg equivalents/g tissue
same,"Tissue uptake, Choroid plexus",[9]; 0.5 h,32.560 μg equivalents/g tissue
same,"Tissue uptake, Meninges",[9]; 0.5 h,10.305 μg equivalents/g tissue
same,"Tissue uptake, Blood (cardiac)","[9]; 0.5 h, listed as [^14C]GSK461364A, 12.5 mg/kg",2.4 μg equivalents/g tissue and 2.396^a μg equivalents/g tissue
same,Drug uptake in the brain or striatum,[9]; 30 min post-injection,3.2–4.3 μg equivalents/g of tissue
same,"Tissue uptake, Blood (cardiac)",[9]; 2 h,0.730 μg equivalents/g tissue
same,"Tissue uptake, Brain",[9]; 2 h,0.363 μg equivalents/g tissue
same,"Tissue uptake, Brain (striatum)",[9]; 2 h,0.522 μg equivalents/g tissue
same,"Tissue uptake, Choroid plexus",[9]; 2 h,9.734 μg equivalents/g tissue
same,"Tissue uptake, Meninges",[9]; 2 h,1.236 μg equivalents/g tissue
same,"Tissue uptake, Blood (cardiac)",[9]; 6 h,0.183 μg equivalents/g tissue
same,"Tissue uptake, Brain",[9]; 6 h,0.088 μg equivalents/g tissue
same,"Tissue uptake, Brain (striatum)",[9]; 6 h,0.225 μg equivalents/g tissue
same,"Tissue uptake, Choroid plexus",[9]; 6 h,2.790 μg equivalents/g tissue
same,"Tissue uptake, Meninges",[9]; 6 h,1.239 μg equivalents/g tissue
same,"Tissue uptake, Brain",[9]; 24 h,0.126 μg equivalents/g tissue
same,"Tissue uptake, Brain (striatum)",[9]; 24 h,0.288 μg equivalents/g tissue
same,"Tissue uptake, Choroid plexus",[9]; 24 h,2.342 μg equivalents/g tissue
same,"Tissue uptake, Meninges",[9]; 24 h,4.881 μg equivalents/g tissue
same,"Tissue uptake, Blood (cardiac)","[9]; 24 h, BLQ = <0.051 μg equivalents/g, 12.5 mg/kg",undetectable
same,"Tissue uptake, Blood (cardiac)","[9]; 24 h, BLQ = <0.051 μg equivalents/g, listed as [^14C]GSK461364A, 12.5 mg/kg",BLQ^b
same,Drug remaining in the brain,[9]; 24 h post-injection,0.13–0.29 μg equivalents/ g
